“Also recorded” adds a separate entry of the source.
What was measured:
SGLT1 = molecular target: T1, SGLT1 (Homo sapiens, UniProt P13866); assay: Flavonoid uptake/transport in Caco-2 BBe1 cells with phloridzin; type: in vitro ADME; settings: 50 μM flavonoid, 4 h; for fold change of glycoside transport by phloridzin-mediated inhibition: 1 μM phloridzin 30 min pretreatment, basolateral transport; for effect of phloridzin on cellular uptake and transport of the flavonoid / effect of phloridzin on cellular uptake of the flavonoid: 1 μM phloridzin; for effect of phloridzin on cellular uptake of the flavonoid: cell lysate
T1 sequence (P13866 1-664): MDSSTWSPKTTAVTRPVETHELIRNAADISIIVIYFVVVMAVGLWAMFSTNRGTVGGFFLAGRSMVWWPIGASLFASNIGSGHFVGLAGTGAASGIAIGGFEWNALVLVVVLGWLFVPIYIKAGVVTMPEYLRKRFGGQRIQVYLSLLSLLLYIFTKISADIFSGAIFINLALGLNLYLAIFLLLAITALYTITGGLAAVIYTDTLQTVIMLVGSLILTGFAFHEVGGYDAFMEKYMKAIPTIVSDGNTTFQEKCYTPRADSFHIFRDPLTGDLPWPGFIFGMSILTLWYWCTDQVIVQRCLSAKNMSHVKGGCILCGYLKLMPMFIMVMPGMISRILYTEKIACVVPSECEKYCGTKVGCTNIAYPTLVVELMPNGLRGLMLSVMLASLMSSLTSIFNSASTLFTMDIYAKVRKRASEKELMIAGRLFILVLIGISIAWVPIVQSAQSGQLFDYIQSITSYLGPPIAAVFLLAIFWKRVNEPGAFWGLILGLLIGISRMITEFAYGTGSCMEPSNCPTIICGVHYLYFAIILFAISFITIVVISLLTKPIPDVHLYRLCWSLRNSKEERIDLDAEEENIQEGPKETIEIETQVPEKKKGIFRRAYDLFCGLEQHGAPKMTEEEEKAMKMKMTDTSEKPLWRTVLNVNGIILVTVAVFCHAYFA
Outline: (§1)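 Quantitation was by HPLC on a phenyl-hexyl column (DAD, 360 and 520 nm), using external standard curves from 0–50 μM. Values are expressed as percent of the amount added apically. Data are mean ± SEM of at least three independent experiments.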

Caco-2 BBe1 monolayers = type: in vitro ADME, human; settings: 50 μM apical, 0.5, 2 and 4 h, cell lysate and basolateral compartment
Outline: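 Cells at passage 50–60 were grown on PET inserts (3 × 10^4 cells/well) in supplemented high-glucose DMEM at 37 °C, 5% CO2. Monolayers with TEER >400 Ω cm2 on day 9 were used. 50 μM test compound in HBSS pH 6.4 was applied apically, with HBSS/10 mM HEPES pH 7.4 basolaterally. Basolateral medium and sonicated, methanol/2% FA-extracted lysates were sampled at 0.5, 2 and 4 h.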

Caco-2 BBe1 cells = assay: Cellular glucose; type: cell-based, human; settings: 50 μM, 2 h pretreatment, 2-NBDG fluorescence, vs positive control
Outline: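 Cells seeded at 1 × 10^5 per well and grown overnight, then PBS-washed. Pretreated with 50 μM test compound in glucose-free DMEM for 2 h. Glucose-free DMEM containing 300 μg/mL 2-NBDG was then added for another 2 h. After a PBS wash, fluorescence was read at ex 485/em 535 nm and compared with the positive control group.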

GLUT2 = molecular target: T2, GLUT2 (Homo sapiens, UniProt P11168); assay: Flavonoid uptake/transport in Caco-2 BBe1 cells with phloretin; type: in vitro ADME; settings: 1 μM phloretin, 50 μM flavonoid, 4 h, cell lysate
T2 sequence (P11168 1-524): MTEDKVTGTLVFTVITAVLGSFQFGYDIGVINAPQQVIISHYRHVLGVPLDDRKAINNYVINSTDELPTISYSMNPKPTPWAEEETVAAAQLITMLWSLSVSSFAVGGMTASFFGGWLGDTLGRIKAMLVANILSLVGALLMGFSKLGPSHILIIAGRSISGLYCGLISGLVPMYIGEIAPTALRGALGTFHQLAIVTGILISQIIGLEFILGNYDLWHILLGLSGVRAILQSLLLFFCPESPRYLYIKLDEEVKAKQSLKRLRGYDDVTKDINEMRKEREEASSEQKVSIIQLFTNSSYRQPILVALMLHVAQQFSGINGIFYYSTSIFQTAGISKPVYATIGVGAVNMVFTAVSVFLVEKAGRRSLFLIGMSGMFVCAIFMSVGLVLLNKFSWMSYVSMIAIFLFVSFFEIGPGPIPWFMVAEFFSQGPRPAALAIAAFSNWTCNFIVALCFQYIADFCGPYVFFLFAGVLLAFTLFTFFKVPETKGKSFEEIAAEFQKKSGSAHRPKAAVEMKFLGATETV
Outline: as §1

Caco-2 cells = settings: SGLT1-depended manner; cited from earlier work

Compound | fold change of glycoside transport by phloridzin-mediated inhibition (SGLT1) [fold] | effect of phloridzin on cellular uptake of the flavonoid (SGLT1) | effect of phloretin on cellular uptake of the flavonoid (GLUT2) | effect of phloridzin on cellular uptake and transport of the flavonoid (SGLT1) | cellular uptake and transport kinetics (Caco-2 BBe1 monolayers) | inhibition of glucose uptake (Caco-2 BBe1 cells) | inhibition of glucose uptake (Caco-2 cells)
O=c1c(O[C@@H]2O[C@H](CO)[C@@H](O)[C@H](O)[C@H]2O)c(-c2ccc(O)c(O)c2)oc2cc(O)cc(O)c12 [Q-3-G, quercetin 3-β-D-glucoside] | 2.31 |  |  | significantly reduced the amount of cellular and transported |  |  | 
Oc1cc(O)c2cc(O)c(-c3ccc(O)c(O)c3)[o+]c2c1 [cyanidin] |  |  |  | no effect on the uptake and transport | noticeable decrease; also recorded: readily permeated into the intestinal mucosa within 2 h | significantly blocked the glucose uptake | 
O=c1c(O)c(-c2ccc(O)c(O)c2)oc2cc(O)cc(O)c12 [quercetin] |  |  |  | no effect on the uptake and transport | both concentrations continued to increase; also recorded: readily permeated into the intestinal mucosa within 2 h | significantly blocked the glucose uptake | 

Second part, led by results:

fold change of glycoside transport by phloridzin-mediated inhibition (SGLT1) [fold] | effect of phloridzin on cellular uptake of the flavonoid (SGLT1) | effect of phloretin on cellular uptake of the flavonoid (GLUT2) | Compound | effect of phloridzin on cellular uptake and transport of the flavonoid (SGLT1) | cellular uptake and transport kinetics (Caco-2 BBe1 monolayers) | inhibition of glucose uptake (Caco-2 BBe1 cells) | inhibition of glucose uptake (Caco-2 cells)
3.29 | less significant |  | OC[C@H]1O[C@@H](Oc2cc3c(O)cc(O)cc3[o+]c2-c2ccc(O)c(O)c2)[C@H](O)[C@@H](O)[C@@H]1O [C-3-G, cyanidin 3-O-glucoside] | significantly reduced the amount of cellular and transported | continued to increase as the incubation period extends from 30 min to 4 h |  | 
6.45 | significantly inhibited by phloridzin | significantly inhibited cellular uptake | OC[C@H]1O[C@@H](Oc2cc3c(O[C@@H]4O[C@H](CO)[C@@H](O)[C@H](O)[C@H]4O)cc(O)cc3[o+]c2-c2ccc(O)c(O)c2)[C@H](O)[C@@H](O)[C@@H]1O [cyanin, cyanidin 3,5-diglucoside] | significantly reduced the amount of cellular and transported | continued to increase as the incubation period extends from 30 min to 4 h |  | 
5.77 |  |  | C[C@@H]1O[C@@H](OC[C@H]2O[C@@H](Oc3c(-c4ccc(O)c(O)c4)oc4cc(O)cc(O)c4c3=O)[C@H](O)[C@@H](O)[C@@H]2O)[C@H](O)[C@H](O)[C@H]1O [rutin, quercetin 3-rutinoside] | significantly reduced the amount of cellular and transported |  |  | inhibited glucose uptake
